Measurements from ChEMBL document CHEMBL1154754, “Janus kinase 2 inhibitors. Synthesis and characterization of a novel polycyclic azaindole” (J Med Chem, 2009).
Calls of active or inactive are those of the source. No cut-off for these calls is given here.

Legend:
[1] = target: T1, Tyrosine-protein kinase JAK3 (Homo sapiens, UniProt P52333); assay: Inhibition of recombinant JAK3
T1 sequence (P52333 whole entry): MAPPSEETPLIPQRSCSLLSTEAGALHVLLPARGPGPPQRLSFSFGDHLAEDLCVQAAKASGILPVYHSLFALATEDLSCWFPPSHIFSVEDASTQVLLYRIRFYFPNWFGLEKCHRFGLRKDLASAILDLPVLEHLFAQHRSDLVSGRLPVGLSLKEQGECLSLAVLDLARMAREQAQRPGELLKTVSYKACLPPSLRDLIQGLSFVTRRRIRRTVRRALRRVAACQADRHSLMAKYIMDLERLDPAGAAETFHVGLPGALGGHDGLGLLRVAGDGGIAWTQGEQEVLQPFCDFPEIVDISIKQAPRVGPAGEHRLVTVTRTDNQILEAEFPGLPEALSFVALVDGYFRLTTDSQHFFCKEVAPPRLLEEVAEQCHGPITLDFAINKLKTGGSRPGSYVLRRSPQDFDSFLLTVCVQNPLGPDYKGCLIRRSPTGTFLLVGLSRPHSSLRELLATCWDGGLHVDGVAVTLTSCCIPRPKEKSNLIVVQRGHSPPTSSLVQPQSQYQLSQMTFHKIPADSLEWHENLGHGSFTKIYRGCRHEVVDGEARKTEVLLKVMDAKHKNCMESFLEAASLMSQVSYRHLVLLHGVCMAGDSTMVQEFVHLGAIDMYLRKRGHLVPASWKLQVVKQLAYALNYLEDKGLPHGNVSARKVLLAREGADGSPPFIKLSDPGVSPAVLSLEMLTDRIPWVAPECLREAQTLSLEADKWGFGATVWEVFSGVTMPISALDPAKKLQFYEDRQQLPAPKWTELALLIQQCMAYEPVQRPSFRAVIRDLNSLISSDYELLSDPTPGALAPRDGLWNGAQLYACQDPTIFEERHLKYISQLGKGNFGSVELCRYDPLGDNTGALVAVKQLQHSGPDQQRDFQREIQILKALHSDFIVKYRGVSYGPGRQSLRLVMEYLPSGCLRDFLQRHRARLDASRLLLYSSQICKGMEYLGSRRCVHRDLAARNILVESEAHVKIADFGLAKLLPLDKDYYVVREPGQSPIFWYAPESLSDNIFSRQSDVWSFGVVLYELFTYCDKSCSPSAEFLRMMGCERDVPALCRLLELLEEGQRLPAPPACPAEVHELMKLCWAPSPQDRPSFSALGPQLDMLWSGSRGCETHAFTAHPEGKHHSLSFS

[2] = tested on: BaF3; assay: Antitumor activity against JAK2 V617F mutant harboring mouse sBA/F3 cells xenografted in BALB/c mouse assessed as reduced splenomegaly at 15 mg/kg, po bid for 32 days; assay type: functional, organism-based; parameters: dose 15 mg/kg
Outline: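 Leukemia induced in BALB/c mice (n = 12/group) by iv injection of 1 million mJAK2(V617F)-Ba/F3 cells. Dosing began 1 week after implantation: 15 mg/kg oral gavage b.i.d. as a suspension in 5% methylcellulose, or vehicle alone, until day 32 or moribundity. Spleens were harvested and weighed after sacrifice on day 32.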

[3] = target: T2, Mitogen-activated protein kinase kinase kinase kinase 2 (Homo sapiens, UniProt Q12851); assay: Inhibition of GCK
T2 sequence (Q12851 whole entry): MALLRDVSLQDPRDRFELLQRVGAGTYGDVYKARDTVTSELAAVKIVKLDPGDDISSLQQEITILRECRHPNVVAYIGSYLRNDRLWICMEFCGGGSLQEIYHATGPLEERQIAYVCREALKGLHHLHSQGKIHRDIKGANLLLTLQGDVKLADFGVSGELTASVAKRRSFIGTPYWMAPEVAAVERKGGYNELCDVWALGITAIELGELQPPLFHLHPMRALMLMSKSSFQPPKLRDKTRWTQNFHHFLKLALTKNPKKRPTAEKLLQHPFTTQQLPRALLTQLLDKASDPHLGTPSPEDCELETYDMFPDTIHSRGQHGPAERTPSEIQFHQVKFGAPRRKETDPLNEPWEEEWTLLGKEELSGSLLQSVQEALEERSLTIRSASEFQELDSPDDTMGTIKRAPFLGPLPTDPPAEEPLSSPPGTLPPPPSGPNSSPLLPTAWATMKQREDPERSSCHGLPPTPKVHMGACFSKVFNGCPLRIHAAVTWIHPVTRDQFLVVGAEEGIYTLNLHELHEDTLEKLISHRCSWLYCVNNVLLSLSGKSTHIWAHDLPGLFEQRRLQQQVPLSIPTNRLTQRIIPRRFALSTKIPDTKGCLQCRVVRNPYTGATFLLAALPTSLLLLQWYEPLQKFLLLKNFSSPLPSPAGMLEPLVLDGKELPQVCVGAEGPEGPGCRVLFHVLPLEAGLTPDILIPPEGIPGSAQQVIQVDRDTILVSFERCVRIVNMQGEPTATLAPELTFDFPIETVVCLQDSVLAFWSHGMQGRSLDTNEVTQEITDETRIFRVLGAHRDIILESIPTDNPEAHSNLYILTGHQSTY

[4] = AUC (0 to infinity) in Sprague-Dawley rat at 1.8 mg/kg, iv by LC/MS/MS method; assay type: ADME, organism-based; parameters: time infinity, dose 1.8 mg/kg, route intravenous; settings: plasma
Outline: (§1)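 Male Charles River Sprague-Dawley rats and Fox Chase SCID (CB-17) mice, dosed iv or po. Plasma drug concentrations measured by a specific LC/MS/MS method. Pharmacokinetic parameters are reported as mean values.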

[5] = Tmax in CB17 mouse at 10 mg/kg, po by LC/MS/MS method; assay type: ADME, organism-based; parameters: dose 10 mg/kg, route oral; settings: in vivo; outline: as §1
[6] = Half life in CB17 mouse at 10 mg/kg, po by LC/MS/MS method; assay type: ADME, organism-based; parameters: dose 10 mg/kg, route oral; settings: in vivo; outline: as §1
[7] = Tmax in Sprague-Dawley rat at 10 mg/kg, po by LC/MS/MS method; assay type: ADME, organism-based; parameters: dose 10 mg/kg, route oral; settings: in vivo; outline: as §1
[8] = Oral bioavailability in Sprague-Dawley rat at 10 mg/kg by LC/MS/MS method; assay type: ADME, organism-based; settings: in vivo; outline: as §1
[9] = target: Mast/stem cell growth factor receptor Kit (Homo sapiens, UniProt P10721); assay: Inhibition of cKit
[10] = AUC (0 to infinity) in Sprague-Dawley rat at 10 mg/kg, po by LC/MS/MS method; assay type: ADME, organism-based; parameters: time infinity, dose 10 mg/kg, route oral; settings: plasma; outline: as §1
[11] = Half life in Sprague-Dawley rat at 10 mg/kg, po by LC/MS/MS method; assay type: ADME, organism-based; parameters: dose 10 mg/kg, route oral; settings: in vivo; outline: as §1
[12] = Clearance in Sprague-Dawley rat at 1.8 mg/kg, iv by LC/MS/MS method; assay type: ADME, organism-based; parameters: dose 1.8 mg/kg, route intravenous; settings: in vivo; outline: as §1
[13] = Half life in CB17 mouse at 9 mg/kg, iv by LC/MS/MS method; assay type: ADME, organism-based; parameters: dose 9 mg/kg, route intravenous; settings: in vivo; outline: as §1
[14] = Cmax in Sprague-Dawley rat at 1.8 mg/kg, iv by LC/MS/MS method; assay type: ADME, organism-based; parameters: dose 1.8 mg/kg, route intravenous; settings: in vivo; outline: as §1
[15] = target: ALK tyrosine kinase receptor (Homo sapiens, UniProt Q9UM73); assay: Inhibition of ALK
[16] = Cmax in CB17 mouse at 10 mg/kg, po by LC/MS/MS method; assay type: ADME, organism-based; parameters: dose 10 mg/kg, route oral; settings: in vivo; outline: as §1
[17] = Cmax in Sprague-Dawley rat at 10 mg/kg, po by LC/MS/MS method; assay type: ADME, organism-based; parameters: dose 10 mg/kg, route oral; settings: in vivo; outline: as §1
[18] = AUC (0 to infinity) in CB17 mouse at 10 mg/kg, po by LC/MS/MS method; assay type: ADME, organism-based; parameters: time infinity, dose 10 mg/kg, route oral; settings: plasma; outline: as §1
[19] = Clearance in CB17 mouse at 9 mg/kg, iv by LC/MS/MS method; assay type: ADME, organism-based; parameters: dose 9 mg/kg, route intravenous; settings: in vivo; outline: as §1
[20] = Volume of distribution at steady state in CB17 mouse at 9 mg/kg, iv by LC/MS/MS method; assay type: ADME, organism-based; parameters: dose 9 mg/kg, route intravenous; settings: in vivo, read-out: Vdss; outline: as §1
[21] = AUC (0 to infinity) in CB17 mouse at 9 mg/kg, iv by LC/MS/MS method; assay type: ADME, organism-based; parameters: time infinity, dose 9 mg/kg, route intravenous; settings: plasma; outline: as §1
[22] = tested on: Mus musculus; assay: Improvement in survival of BALB/c mouse xenografted with JAK2 V617F mutant harboring mouse Ba/F3 cells assessed as survival days at 15 mg/kg, po bid for 32 days; assay type: functional, BaF3
Outline: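 BALB/c mice (n = 12/group) received one million mJAK2-Ba/F3 cells (murine Ba/F3 carrying mutant V617F JAK2) intravenously. Treatment started 1 week after implantation. Dosing was 15 mg/kg by oral gavage twice daily as a suspension in 5% methylcellulose, with a vehicle-only control group. Dosing continued until day 32 or moribundity. Survival was shown as Kaplan-Meier plots, and unrelated cage deaths were censored.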

[23] = Oral bioavailability life in CB17 mouse at 10 mg/kg by LC/MS/MS method; assay type: ADME, organism-based; settings: in vivo; outline: as §1
[24] = Half life in Sprague-Dawley rat at 1.8 mg/kg, iv by LC/MS/MS method; assay type: ADME, organism-based; parameters: dose 1.8 mg/kg, route intravenous; settings: in vivo; outline: as §1
[25] = Volume of distribution at steady state in Sprague-Dawley rat at 1.8 mg/kg, iv by LC/MS/MS method; assay type: ADME, organism-based; parameters: dose 1.8 mg/kg, route intravenous; settings: in vivo, read-out: Vdss; outline: as §1
[26] = Cmax in CB17 mouse at 9 mg/kg, iv by LC/MS/MS method; assay type: ADME, organism-based; parameters: dose 9 mg/kg, route intravenous; settings: in vivo; outline: as §1
[27] = target: T1, Tyrosine-protein kinase JAK3; assay: Inhibition of JAK3 in […] assessed as inhibition of IL2-induced STAT5 phosphorylation by flow cytometry; assay type: cell-based
[28] = target: Tyrosine-protein kinase JAK2 (Homo sapiens, UniProt O60674); assay: Inhibition of recombinant JAK2
Tyrosine-protein kinase JAK2, sequence (O60674 whole entry): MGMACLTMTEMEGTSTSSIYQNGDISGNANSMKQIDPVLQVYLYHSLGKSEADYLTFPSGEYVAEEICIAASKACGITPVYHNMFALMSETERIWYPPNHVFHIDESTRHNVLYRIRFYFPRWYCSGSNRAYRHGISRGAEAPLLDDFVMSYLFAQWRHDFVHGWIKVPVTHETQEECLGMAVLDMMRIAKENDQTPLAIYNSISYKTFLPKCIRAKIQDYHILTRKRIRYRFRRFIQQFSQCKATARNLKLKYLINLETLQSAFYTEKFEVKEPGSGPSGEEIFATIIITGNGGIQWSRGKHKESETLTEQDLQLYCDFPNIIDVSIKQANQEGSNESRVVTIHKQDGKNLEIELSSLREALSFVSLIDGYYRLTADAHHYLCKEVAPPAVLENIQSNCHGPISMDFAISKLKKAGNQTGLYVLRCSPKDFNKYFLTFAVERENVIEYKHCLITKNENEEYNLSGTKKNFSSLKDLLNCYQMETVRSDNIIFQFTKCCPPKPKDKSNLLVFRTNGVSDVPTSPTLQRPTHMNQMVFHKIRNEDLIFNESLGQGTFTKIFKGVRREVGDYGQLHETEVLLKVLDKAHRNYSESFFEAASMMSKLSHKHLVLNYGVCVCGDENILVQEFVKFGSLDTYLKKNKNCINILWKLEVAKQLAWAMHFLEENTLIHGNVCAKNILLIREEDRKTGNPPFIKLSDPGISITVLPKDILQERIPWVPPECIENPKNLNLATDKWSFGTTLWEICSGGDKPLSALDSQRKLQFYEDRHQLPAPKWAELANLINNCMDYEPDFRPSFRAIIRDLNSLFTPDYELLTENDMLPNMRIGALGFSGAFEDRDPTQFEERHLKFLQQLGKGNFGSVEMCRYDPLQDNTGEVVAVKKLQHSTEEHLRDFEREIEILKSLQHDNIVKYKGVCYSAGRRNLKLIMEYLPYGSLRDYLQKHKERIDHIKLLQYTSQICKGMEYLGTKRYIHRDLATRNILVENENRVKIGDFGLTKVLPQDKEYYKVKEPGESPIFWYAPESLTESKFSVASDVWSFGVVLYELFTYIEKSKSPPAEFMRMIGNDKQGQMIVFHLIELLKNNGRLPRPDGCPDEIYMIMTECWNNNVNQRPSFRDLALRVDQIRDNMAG

ALK tyrosine kinase receptor, sequence (Q9UM73 whole entry): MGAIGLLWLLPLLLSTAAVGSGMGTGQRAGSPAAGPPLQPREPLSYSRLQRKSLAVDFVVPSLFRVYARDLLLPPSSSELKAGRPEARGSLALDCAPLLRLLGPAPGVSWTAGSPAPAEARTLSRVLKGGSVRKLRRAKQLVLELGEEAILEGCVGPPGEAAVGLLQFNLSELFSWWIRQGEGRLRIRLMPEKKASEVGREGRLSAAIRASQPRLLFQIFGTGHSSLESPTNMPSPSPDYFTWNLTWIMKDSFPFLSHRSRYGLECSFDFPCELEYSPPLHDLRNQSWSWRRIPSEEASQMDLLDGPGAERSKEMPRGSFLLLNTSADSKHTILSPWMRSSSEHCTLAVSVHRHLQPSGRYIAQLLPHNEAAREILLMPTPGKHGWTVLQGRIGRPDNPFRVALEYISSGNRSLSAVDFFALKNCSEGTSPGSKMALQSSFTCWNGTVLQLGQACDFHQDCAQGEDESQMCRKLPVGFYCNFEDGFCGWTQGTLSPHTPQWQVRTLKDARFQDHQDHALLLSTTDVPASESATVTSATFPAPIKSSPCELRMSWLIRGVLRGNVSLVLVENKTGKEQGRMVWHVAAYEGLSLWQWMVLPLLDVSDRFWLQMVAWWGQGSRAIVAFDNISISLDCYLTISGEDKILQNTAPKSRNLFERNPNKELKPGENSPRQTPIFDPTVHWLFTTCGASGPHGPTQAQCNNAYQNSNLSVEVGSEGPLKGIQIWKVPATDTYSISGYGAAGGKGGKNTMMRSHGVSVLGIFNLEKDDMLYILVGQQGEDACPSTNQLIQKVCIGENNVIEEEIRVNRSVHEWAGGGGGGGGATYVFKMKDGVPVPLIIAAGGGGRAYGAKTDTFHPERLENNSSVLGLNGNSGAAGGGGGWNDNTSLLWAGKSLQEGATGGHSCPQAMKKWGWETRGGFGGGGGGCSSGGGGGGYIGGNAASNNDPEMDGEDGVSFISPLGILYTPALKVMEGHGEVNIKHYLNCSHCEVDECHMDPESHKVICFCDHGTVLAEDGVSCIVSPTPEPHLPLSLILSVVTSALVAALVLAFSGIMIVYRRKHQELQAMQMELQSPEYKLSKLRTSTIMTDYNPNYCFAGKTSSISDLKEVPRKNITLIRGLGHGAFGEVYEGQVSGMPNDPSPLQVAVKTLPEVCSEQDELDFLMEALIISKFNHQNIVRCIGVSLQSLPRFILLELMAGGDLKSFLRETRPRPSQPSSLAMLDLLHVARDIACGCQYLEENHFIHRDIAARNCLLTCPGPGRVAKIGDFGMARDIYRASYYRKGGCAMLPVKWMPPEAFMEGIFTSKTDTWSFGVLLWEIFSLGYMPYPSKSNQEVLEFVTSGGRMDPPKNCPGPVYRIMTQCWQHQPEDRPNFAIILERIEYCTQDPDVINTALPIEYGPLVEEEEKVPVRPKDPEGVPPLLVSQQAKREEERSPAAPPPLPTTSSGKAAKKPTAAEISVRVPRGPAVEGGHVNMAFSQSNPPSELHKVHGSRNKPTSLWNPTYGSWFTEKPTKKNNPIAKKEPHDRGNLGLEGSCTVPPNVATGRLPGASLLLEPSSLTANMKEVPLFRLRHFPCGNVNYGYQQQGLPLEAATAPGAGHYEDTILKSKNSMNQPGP
Mast/stem cell growth factor receptor Kit, sequence (P10721 whole entry): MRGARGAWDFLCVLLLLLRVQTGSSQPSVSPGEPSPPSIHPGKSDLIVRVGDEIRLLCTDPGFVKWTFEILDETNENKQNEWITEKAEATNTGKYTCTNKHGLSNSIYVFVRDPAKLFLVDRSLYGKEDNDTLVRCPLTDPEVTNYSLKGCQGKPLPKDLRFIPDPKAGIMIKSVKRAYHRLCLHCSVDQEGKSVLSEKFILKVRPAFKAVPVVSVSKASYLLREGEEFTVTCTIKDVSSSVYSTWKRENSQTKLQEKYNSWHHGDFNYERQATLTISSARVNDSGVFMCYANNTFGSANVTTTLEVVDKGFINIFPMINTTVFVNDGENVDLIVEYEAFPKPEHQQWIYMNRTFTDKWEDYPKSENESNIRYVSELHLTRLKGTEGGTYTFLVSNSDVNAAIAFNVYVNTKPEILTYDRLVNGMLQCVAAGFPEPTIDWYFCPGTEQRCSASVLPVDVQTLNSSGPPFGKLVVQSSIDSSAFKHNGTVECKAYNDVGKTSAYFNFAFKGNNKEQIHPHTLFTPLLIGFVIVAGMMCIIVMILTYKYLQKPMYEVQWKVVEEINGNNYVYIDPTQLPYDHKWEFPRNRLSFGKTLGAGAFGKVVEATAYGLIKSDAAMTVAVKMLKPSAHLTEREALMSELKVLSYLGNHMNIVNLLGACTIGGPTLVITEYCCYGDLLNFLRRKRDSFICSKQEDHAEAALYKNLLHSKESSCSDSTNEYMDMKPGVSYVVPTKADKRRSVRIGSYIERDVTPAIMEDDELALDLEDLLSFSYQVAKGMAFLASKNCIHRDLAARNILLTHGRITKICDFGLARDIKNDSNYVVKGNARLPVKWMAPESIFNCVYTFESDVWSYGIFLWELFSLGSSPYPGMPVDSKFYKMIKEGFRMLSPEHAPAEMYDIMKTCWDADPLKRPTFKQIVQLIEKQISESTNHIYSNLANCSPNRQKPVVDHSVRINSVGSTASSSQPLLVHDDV

For `O=C1Nc2ccccc2-c2ccnc3[nH]cc(c23)C1c1ccc(O)cc1` (single isomer, unassigned; atropisomer 2), the Ki [1] was 6 nM.
In the case of `O=C1Nc2ccccc2-c2ccnc3[nH]cc(c23)C1c1ccc(O)cc1` (stereo not given) [listing 1 of 2 here], the Activity [2] is reported as “Active”.
Work on `O=C1Nc2ccccc2-c2ccnc3[nH]cc(c23)C1c1ccc(O)cc1` (stereo not given) [listing 2 of 2 here] yielded an IC50 [3] of 340 nM, an AUC(0-inf) [4] of 1260 ng·h/mL and a Tmax [5] of 2 h. For the same molecule, the half-life [6] was 192 min, the Tmax [7] was 3 h and the bioavailability [8] was 100%. For the same molecule, the Ki [9] was 190 nM, the AUC(0-inf) [10] was 7700 ng·h/mL and the half-life [11] was 216 min. For the same molecule, the clearance [12] was 23.8 mL/min/kg, the half-life [13] was 162 min and the Cmax [14] was 700 ng/mL. The Ki [15] was 17 nM, the Cmax [16] was 1000 ng/mL and the Cmax [17] was 1080 ng/mL. It also gave an AUC(0-inf) [18] of 8300 ng·h/mL, a clearance [19] of 12.1 mL/min/kg and a Vd [20] of 2.3 L/kg. The AUC(0-inf) [21] was 12500 ng·h/mL, the Survival [22] was 32 days and the bioavailability [23] was 66.1%. It also gave a half-life [24] of 204 min, a Vd [25] of 5.7 L/kg and a Cmax [26] of 7300 ng/mL.
In the case of `O=C1Nc2ccccc2-c2ccnc3[nH]cc(c23)C1c1ccc(O)cc1` (single isomer, unassigned; atropisomer 1), the IC50 [27] is reported as 1530 nM and the Ki [1] is reported as 5.5 nM.
Work on `Clc1cnc2[nH]cc(-c3ccccc3)c2c1` yielded a Ki [28] of 260 nM.
`c1ccc(-c2ncnc3[nH]ccc23)cc1` showed a Ki [28] of 480 nM.
